The results in this text go back to ChEMBL document CHEMBL4808225, “Discovery and Characterization of Selective and Ligand-Efficient DYRK Inhibitors” (J Med Chem, 2021).

≈ marks a conversion by molar mass, not a printed value.

The nature of data set [1]: Metabolic stability in rat liver microsomes. It counts as ADME, Microsome. Conditions: read-out: Stabilty. (Microsomes from liver hold many membrane-bound enzymes, among them those of drug oxidation.)
Data set [2] can be described thus: Thermodynamic solubility of the compound at pH 6.8. Conditions: buffer, read-out: Therm_solubility. Format: physicochemical. In short, it runs like this: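 Thermodynamic solubility measured at pH 6.8 in a single experiment, reported in […].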
Data set [3] has as its target T1, Dual specificity tyrosine-phosphorylation-regulated kinase 2 (Homo sapiens) (UniProt Q92630).
T1 sequence (whole entry): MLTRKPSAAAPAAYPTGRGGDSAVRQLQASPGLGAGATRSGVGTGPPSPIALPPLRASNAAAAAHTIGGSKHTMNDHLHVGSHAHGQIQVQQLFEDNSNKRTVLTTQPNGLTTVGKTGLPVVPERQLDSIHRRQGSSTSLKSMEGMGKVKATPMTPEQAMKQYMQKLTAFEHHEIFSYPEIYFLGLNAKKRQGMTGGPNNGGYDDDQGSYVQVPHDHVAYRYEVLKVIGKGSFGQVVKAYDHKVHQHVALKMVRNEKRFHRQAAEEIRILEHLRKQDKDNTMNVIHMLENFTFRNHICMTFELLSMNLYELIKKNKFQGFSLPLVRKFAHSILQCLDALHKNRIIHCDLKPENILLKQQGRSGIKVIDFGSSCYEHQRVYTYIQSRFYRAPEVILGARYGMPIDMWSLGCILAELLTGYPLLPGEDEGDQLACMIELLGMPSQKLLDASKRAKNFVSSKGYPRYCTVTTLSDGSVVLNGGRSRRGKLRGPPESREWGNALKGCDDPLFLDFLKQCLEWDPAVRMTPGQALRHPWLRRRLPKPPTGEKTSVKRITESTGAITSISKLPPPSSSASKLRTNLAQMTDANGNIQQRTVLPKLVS
Kind of data set: Inhibition of wild-type human full length DYRK2 (M1 to S528 residues) expressed in mammalian expression system assessed as remaining activity at 1 uM by Kinomescan method relative to control. Put shortly: (§1)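 KINOMEscan competition binding panel run with inhibitor at 1 μM; read-out is remaining kinase activity (percent of control).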

Data set [4] deals with T2, Dual specificity protein kinase CLK1 (Homo sapiens, UniProt P49759). Kind of data set: Inhibition of wild-type human full length CLK1 (M1 to I484 residues) expressed in bacterial expression system assessed as remaining activity at 1 uM by Kinomescan method relative to control. In short, it runs like this: as §1
Target sequence in this assay (P49759 whole entry, looked up, the tested form may be a part): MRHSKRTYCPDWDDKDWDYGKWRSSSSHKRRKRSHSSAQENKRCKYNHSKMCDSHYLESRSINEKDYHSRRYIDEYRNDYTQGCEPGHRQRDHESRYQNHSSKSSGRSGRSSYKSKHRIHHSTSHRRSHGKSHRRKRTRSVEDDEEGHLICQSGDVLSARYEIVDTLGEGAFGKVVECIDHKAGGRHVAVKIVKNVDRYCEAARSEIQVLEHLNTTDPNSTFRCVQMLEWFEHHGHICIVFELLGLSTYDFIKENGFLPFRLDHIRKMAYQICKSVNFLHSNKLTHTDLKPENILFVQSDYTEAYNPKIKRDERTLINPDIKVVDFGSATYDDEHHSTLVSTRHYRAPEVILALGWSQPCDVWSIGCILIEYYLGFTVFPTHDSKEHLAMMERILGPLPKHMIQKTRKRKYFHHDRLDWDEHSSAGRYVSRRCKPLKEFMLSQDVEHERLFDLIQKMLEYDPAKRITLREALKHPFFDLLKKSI
Data set [5] concerns the target Dual specificity protein kinase CLK2 (Homo sapiens) (UniProt P49760). Kind of data set: Inhibition of wild-type human partial length CLK2 (D144 to R498 residues) expressed in bacterial expression system assessed as remaining activity at 1 uM by Kinomescan method relative to control. In short, it runs like this:
as §1

The target in data set [6] is Glycogen synthase kinase-3 beta (Homo sapiens) (UniProt P49841). Nature of the data set: Inhibition of wild-type human full length GSK3B (M1 to T433 residues) expressed in mammalian expression system assessed as remaining activity at 1 uM by Kinomescan method relative to control. In short, it runs like this: as §1
Chain of Glycogen synthase kinase-3 beta (Homo sapiens) (P49841 whole entry, looked up, the tested form may be a part): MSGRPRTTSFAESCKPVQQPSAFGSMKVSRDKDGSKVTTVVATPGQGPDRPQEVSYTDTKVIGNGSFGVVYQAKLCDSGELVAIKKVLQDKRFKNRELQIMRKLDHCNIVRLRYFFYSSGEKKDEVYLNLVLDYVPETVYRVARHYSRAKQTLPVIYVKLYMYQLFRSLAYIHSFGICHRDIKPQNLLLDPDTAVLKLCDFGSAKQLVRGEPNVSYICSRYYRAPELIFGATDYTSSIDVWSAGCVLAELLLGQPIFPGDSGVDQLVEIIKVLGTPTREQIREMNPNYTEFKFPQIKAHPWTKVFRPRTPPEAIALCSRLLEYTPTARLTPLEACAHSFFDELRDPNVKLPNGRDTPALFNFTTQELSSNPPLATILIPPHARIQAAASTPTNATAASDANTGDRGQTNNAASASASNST
The target of data set [7] is T3, Serine/threonine-protein kinase haspin (Homo sapiens, UniProt Q8TF76).
T3 sequence (Q8TF76 whole entry): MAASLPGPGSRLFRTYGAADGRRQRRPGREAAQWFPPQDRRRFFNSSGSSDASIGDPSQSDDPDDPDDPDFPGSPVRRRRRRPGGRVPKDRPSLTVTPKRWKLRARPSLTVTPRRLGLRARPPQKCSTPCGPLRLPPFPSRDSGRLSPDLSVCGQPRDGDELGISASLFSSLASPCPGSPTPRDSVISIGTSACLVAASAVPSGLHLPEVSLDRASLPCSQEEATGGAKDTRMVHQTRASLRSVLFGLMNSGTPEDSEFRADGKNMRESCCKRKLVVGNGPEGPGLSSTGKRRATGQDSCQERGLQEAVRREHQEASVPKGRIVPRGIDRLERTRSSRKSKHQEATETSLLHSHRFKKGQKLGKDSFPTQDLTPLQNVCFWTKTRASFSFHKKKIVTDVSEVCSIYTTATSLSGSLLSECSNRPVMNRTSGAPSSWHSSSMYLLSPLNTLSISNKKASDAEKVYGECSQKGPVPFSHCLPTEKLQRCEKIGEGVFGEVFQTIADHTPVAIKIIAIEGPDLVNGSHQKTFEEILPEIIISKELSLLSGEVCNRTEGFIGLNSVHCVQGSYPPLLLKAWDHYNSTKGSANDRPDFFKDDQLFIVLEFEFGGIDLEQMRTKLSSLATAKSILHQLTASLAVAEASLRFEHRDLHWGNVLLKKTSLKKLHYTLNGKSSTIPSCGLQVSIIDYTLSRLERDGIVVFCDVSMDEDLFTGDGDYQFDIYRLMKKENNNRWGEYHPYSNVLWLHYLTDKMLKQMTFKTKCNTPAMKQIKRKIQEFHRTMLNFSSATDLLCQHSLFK
Nature of the data set: Binding affinity to wild-type human partial length HASPIN (I452 to K798 residues) expressed in mammalian expression system measured after 1 hr by competitive binding assay.

Data set [8] concerns the target T2, Dual specificity protein kinase CLK1. Kind of data set: Binding affinity to wild-type human full length CLK1 (M1 to I484 residues) expressed in bacterial expression system measured after 1 hr by competitive binding assay.
Target sequence in this assay (P49759 whole entry, the tested form may be a part): as the sequence (P49759 whole entry, looked up, the tested form may be a part) above
The target in data set [9] is Homeodomain-interacting protein kinase 2 (Homo sapiens, UniProt Q9H2X6). Nature of the data set: Binding affinity to wild-type human partial length HIPK2 (M153 to S564 residues) expressed in mammalian expression system measured after 1 hr by competitive binding assay.
Chain of Homeodomain-interacting protein kinase 2 (Q9H2X6 whole entry, the tested form may be a part): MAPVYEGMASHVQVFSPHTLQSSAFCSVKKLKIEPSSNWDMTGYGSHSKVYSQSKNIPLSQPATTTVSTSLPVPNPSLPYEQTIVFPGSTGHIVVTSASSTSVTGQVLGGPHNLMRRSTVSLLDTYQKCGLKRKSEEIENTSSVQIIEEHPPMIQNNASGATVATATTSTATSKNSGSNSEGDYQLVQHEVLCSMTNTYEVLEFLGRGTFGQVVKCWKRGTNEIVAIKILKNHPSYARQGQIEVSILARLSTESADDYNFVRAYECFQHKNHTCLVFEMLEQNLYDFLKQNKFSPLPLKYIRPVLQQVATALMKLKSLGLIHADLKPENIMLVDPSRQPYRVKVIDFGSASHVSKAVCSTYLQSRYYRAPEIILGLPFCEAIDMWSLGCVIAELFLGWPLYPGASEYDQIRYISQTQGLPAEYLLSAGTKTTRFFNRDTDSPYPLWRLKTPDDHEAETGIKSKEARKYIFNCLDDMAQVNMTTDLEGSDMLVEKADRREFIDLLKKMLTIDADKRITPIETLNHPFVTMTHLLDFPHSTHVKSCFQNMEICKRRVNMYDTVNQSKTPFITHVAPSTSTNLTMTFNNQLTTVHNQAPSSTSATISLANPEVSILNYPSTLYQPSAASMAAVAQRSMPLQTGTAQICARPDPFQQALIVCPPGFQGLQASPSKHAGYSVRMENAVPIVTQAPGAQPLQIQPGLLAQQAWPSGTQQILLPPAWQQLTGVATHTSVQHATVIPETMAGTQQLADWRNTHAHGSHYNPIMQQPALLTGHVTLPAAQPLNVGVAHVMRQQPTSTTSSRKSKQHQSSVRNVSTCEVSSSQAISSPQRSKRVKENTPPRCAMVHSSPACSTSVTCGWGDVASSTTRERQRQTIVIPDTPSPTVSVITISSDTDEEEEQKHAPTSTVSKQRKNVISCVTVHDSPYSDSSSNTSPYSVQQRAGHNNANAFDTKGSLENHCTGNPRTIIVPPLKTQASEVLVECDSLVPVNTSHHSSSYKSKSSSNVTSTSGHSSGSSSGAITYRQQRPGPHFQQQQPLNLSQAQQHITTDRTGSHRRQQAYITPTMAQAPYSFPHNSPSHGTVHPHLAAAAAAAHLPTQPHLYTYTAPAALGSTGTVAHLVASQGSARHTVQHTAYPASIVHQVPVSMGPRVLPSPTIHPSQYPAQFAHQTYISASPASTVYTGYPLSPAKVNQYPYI
Data set [10] deals with MAP kinase-interacting serine/threonine-protein kinase 2 (Homo sapiens, UniProt Q9HBH9). Kind of data set: Binding affinity to wild-type human partial length MKNK2 (G63 to S388 residues) expressed in mammalian expression system measured after 1 hr by competitive binding assay.
Chain of MAP kinase-interacting serine/threonine-protein kinase 2 (Q9HBH9 whole entry, the tested form may be a part): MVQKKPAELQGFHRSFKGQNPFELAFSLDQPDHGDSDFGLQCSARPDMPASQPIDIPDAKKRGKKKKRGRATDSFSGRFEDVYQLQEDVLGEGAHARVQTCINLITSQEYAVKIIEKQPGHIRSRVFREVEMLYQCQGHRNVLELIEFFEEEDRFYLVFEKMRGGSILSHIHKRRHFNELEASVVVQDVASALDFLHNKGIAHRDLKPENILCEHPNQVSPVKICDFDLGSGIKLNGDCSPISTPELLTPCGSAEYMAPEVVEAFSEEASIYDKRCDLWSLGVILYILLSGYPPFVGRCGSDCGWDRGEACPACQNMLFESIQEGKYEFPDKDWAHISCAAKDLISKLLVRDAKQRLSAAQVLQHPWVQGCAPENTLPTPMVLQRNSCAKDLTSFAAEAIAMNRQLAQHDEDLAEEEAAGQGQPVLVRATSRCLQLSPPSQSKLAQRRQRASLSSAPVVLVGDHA
Data set [11] has as its target Calcium/calmodulin-dependent protein kinase type 1B (Homo sapiens, UniProt Q6P2M8). Nature of the data set: Binding affinity to wild-type human partial length CAMK1B (W9 to A311 residues) expressed in mammalian expression system measured after 1 hr by competitive binding assay.
Data set [12] can be described thus: Half life in Sprague-Dawley rat at 1 mg/kg, iv. Conditions: in vivo. Format: ADME, organism-based. Put shortly:
(§2)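 Single intravenous dose of 1 mg/kg given to fed Sprague–Dawley rats (n = 3); plasma and brain samples collected for pharmacokinetic parameters, with total brain:plasma ratio computed.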

The nature of data set [13]: Tmax in Sprague-Dawley rat at 1 mg/kg, iv. Format: ADME, organism-based. Conditions: in vivo. Put shortly:
as §2

Data set [14] in a line: Cmax in Sprague-Dawley rat at 1 mg/kg, iv. It counts as ADME, organism-based. The arrangement: route intravenous, dose 1 mg/kg. The settings on record: in vivo. In short, it runs like this: as §2
Data set [15] in a line: AUC infinity in Sprague-Dawley rat at 1 mg/kg, iv. It counts as ADME, organism-based. Further details: time infinity, route intravenous, dose 1 mg/kg. Conditions: in vivo. Put shortly: as §2
Data set [16] in a line: Ratio of drug concentration in brain to plasma in Sprague-Dawley rat at 1 mg/kg, iv. It counts as ADME, organism-based. Put shortly:
as §2

Chain of Calcium/calmodulin-dependent protein kinase type 1B (Q6P2M8 whole entry, the tested form may be a part): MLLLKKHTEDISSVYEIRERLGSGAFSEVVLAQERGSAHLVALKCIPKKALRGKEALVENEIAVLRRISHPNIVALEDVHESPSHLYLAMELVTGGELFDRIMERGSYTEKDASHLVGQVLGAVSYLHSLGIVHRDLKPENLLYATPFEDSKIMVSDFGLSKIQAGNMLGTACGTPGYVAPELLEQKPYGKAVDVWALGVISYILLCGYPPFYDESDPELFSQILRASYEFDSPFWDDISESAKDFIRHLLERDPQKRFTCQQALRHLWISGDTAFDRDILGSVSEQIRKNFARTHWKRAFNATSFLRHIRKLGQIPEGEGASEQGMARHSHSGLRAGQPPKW
Chain of Dual specificity protein kinase CLK2 (Homo sapiens) (P49760 whole entry, looked up, the tested form may be a part): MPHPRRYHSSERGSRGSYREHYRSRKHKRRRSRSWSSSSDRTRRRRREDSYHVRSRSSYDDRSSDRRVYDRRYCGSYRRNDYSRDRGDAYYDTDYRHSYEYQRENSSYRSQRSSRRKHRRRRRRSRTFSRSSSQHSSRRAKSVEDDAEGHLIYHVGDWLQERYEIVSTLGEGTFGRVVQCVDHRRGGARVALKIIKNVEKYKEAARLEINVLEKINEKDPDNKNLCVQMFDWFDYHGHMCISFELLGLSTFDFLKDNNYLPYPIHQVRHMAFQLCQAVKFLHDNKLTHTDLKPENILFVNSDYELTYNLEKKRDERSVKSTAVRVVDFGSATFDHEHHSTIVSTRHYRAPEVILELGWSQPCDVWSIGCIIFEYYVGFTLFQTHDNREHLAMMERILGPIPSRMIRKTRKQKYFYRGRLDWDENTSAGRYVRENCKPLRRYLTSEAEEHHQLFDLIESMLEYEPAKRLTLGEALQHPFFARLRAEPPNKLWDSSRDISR

A word on the Kd: it is a measure of binding affinity in units of concentration. Broadly, the Tmax is the time at which the peak concentration occurs. As usually defined, the Cmax is the maximum level reached in the sampled fluid or tissue. Usually AUC stands for concentration integrated over time. A higher AUC goes with more exposure. As for `CN(C)c1nccc(-c2cnn3ncccc23)n1`, the microsomal CLint in [1] came out at 231 µL/min/mg. Moreover, the solubility thermodynamic in data set [2] was 100 µg/mL (≈ 416 µM). The Activity in data set [3] came to 19%; in data set [4] it was 7.1%; in data set [5], 9.4%; in data set [6], 94%. The dissociation constant Kd is 15 nM in data set [7]; 70 nM in data set [8]; 1200 nM in [9]; 1800 nM in data set [10]; 10000 nM in data set [11]. Further, the t1/2 in data set [12] was found to be 12 min. Further, the time of peak concentration (Tmax) in data set [13] worked out at 1.8 min. In data set [14], this compound yielded a Cmax of 1082.8 ng/mL. The area under the curve (AUC) in [15] is 276.4 ng·h/mL. Besides, the BPR in [16] is listed as above 0.35.
